Laboratory results as given in paper PMC4681442 (Angewandte Chemie (International ed. in English), 2015).

How the values were obtained:
SKOV3 cells = assay: Cell viability; type: cell-based; conditions: CDDP 6 μg/mL alone
PC-12 cells = conditions: cisplatin; cited from earlier work
HS-5 cells = assay: Cytotoxicity to HS-5 cells; type: cell-based; conditions: cisplatin (Figure S16)
A2780 cells = assay: Cell viability; type: cell-based; conditions: CDDP without adding D-1, 72 h
How it was run: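 MTT assay (mitochondrial reductase activity) in cisplatin-sensitive A2780 and cisplatin-resistant A2780cis cells. Cells were incubated 72 h with precursor alone, cisplatin alone, or both together. Viability was expressed relative to untreated control, with significance thresholds p≤0.001 and p≤0.0001.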

SMILES: [NH2][Pt]([NH2])([Cl])[Cl] [CDDP, cisplatin]
- inhibition of SKOV3 cells (SKOV3 cells; 72 h (Figure 2A)): 48%
- cell death of SKOV3 cells (SKOV3 cells; 72 h, control experiment with 3): about 40%
- inhibition of PC-12 cells (PC-12 cells): significantly inhibits
- inhibition of HS-5 cells (HS-5 cells): significantly inhibits
- cell viability of A2780 (A2780 cells): about 38%
